Source: ChEMBL document CHEMBL3108759, “Scaffold ranking and positional scanning utilized in the discovery of nAChR-selective compounds suitable for optimization studies” (J Med Chem, 2013)
pIC50, pKi: −log10 of the molar value. Activity calls are given as the source filed them. The calls are words filed in the database; no cut-off is given here.

How the values were obtained:
[1] = species: Rattus norvegicus; assay: Selectivity ratio of Ki for rat alpha3beta4 nAChR to Ki for rat alpha4beta2 nAChR
In short: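 Selectivity was calculated from [3H]epibatidine-binding Ki values as (Ki α3β4 − Ki α4β2)/Ki α4β2.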

[2] = biological target: T1, Neuronal acetylcholine receptor; alpha4/beta2 (Rattus norvegicus, UniProt P09483+P12390); assay: Antagonist activity at rat alpha4beta2 nAChR transfected in HEK293 cells after 10 mins by fluorescence assay in presence of nicotine; format: cell-based
In short: (§1)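 Transfected HEK cells were seeded at 4000/well the day before and loaded with blue membrane-potential dye in HBSS/20 mM HEPES pH 7.4 at 37 °C for 20 min. […] Fluorescence (ex 530, em 550–580) was recorded every 3 s for 120 s on a FlexStation.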

[3] = biological target: T1, Neuronal acetylcholine receptor; alpha4/beta2; assay: Displacement of [3H]epibatidine from rat alpha4beta2 nAChR transfected in HEK293 cells after 2 hrs by beta-plate counting analysis; format: cell-based
In short: (§2)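 Cell lines KXα3β4R2 and KXα4β2R2 (rat receptors) were used. Membranes were prepared by homogenizing cells in 50 mM Tris pH 7.4 and centrifuging twice at 20000g. They were incubated 2 h at room temperature with 0.3 nM [3H]epibatidine plus test sample, then filtered on PEI-soaked glass fiber and counted. Nonspecific binding was defined by 1 µM AT-1001 or 0.1 µM epibatidine. Ki was obtained by Cheng–Prusoff; runs were in triplicate, at least twice.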

[4] = biological target: Neuronal acetylcholine receptor; alpha3/beta4 (Rattus norvegicus, UniProt P04757+P12392); assay: Displacement of [3H]epibatidine from rat alpha3beta4 nAChR transfected in HEK293 cells after 2 hrs by beta-plate counting analysis; format: cell-based; in short: as §2
[5] = system: HEK293; assay: Selectivity ratio for rat alpha3beta4 nAChR transfected in HEK293 cells to rat alpha4beta2 nAChR transfected in HEK293 cells; format: cell-based
[6] = biological target: T2, Neuronal acetylcholine receptor; alpha4/beta2 (Rattus norvegicus) (UniProt P09483+P12390); assay: Noncompetitive inhibition of nicotine-induced rat alpha4beta2 nAChR transfected in HEK293 cells assessed as stimulation of membrane potential at 3 uM after 10 mins by fluorescence assay; format: cell-based; design: scale not given: the % may be the effect or the level left; in short: as §1
[7] = biological target: T2, Neuronal acetylcholine receptor; alpha4/beta2 (Rattus norvegicus); assay: Noncompetitive inhibition of nicotine-induced rat alpha4beta2 nAChR transfected in HEK293 cells assessed as stimulation of membrane potential at 1 uM after 10 mins by fluorescence assay; format: cell-based; design: scale not given: the % may be the effect or the level left; in short: as §1
[8] = biological target: T2, Neuronal acetylcholine receptor; alpha4/beta2 (Rattus norvegicus); assay: Inverse agonist activity at nicotine-induced rat alpha4beta2 nAChR activation transfected in HEK293 cells; format: cell-based
[9] = biological target: T2, Neuronal acetylcholine receptor; alpha4/beta2 (Rattus norvegicus); assay: Noncompetitive inhibition of nicotine-induced rat alpha4beta2 nAChR transfected in HEK293 cells assessed as stimulation of membrane potential after 10 mins by fluorescence assay; format: cell-based; in short: as §1
[10] = biological target: T2, Neuronal acetylcholine receptor; alpha4/beta2 (Rattus norvegicus); assay: Noncompetitive inhibition of nicotine-induced rat alpha4beta2 nAChR transfected in HEK293 cells assessed as stimulation of membrane potential at 0.3 uM after 10 mins by fluorescence assay; format: cell-based; design: scale not given: the % may be the effect or the level left; in short: as §1
[11] = biological target: T3, Neuronal acetylcholine receptor; alpha3/beta4 (Rattus norvegicus) (UniProt P04757+P12392); assay: Antagonist activity at rat alpha3beta4 nAChR transfected in HEK293 cells assessed as inhibition of nicotine-induced membrane potential stimulation at 10 uM after 10 mins by fluorescence assay; format: cell-based; in short: as §1
[12] = biological target: T2, Neuronal acetylcholine receptor; alpha4/beta2 (Rattus norvegicus); assay: Agonist activity at rat alpha4beta2 nAChR transfected in HEK293 cells assessed as change in membrane potential measured every 3 secs for 120 secs by fluorescence assay; format: cell-based
In short: (§3)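 Membrane potential read with blue potentiometric dye on a FlexStation. Transfected HEK cells were seeded at 4000/well one day ahead, washed, then loaded with dye in HBSS containing 20 mM HEPES, pH 7.4, for 30 min at 37 °C. Compound was then dispensed automatically and fluorescence (ex 530, em 550–580) recorded every 3 s for 120 s.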

[13] = biological target: T3, Neuronal acetylcholine receptor; alpha3/beta4 (Rattus norvegicus); assay: Agonist activity at rat alpha3beta4 nAChR transfected in HEK293 cells assessed as change in membrane potential measured every 3 secs for 120 secs by fluorescence assay; format: cell-based; in short: as §3
[14] = biological target: Nicotinic acetylcholine receptor alpha3/beta4/alpha5 (Homo sapiens, UniProt P30532+P30926+P32297); assay: Binding affinity to alpha3beta4alpha5 nAChR (unknown origin); format: protein-complex assay
Chain of Nicotinic acetylcholine receptor alpha3/beta4/alpha5 (P30926 whole entry): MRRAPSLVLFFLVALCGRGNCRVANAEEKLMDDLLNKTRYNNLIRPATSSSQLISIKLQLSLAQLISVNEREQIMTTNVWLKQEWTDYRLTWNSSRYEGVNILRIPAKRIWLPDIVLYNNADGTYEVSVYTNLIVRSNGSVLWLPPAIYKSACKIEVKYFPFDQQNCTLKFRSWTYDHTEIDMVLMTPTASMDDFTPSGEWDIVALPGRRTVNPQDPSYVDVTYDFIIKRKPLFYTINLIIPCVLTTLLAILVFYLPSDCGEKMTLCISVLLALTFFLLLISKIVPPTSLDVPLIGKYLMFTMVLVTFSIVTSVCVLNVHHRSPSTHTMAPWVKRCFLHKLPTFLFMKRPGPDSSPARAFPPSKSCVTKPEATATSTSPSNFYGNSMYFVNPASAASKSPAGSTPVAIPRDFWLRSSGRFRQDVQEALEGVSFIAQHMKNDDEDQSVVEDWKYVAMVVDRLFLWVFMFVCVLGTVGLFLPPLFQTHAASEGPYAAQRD
Chain of Nicotinic acetylcholine receptor alpha3/beta4/alpha5 (P32297 whole entry): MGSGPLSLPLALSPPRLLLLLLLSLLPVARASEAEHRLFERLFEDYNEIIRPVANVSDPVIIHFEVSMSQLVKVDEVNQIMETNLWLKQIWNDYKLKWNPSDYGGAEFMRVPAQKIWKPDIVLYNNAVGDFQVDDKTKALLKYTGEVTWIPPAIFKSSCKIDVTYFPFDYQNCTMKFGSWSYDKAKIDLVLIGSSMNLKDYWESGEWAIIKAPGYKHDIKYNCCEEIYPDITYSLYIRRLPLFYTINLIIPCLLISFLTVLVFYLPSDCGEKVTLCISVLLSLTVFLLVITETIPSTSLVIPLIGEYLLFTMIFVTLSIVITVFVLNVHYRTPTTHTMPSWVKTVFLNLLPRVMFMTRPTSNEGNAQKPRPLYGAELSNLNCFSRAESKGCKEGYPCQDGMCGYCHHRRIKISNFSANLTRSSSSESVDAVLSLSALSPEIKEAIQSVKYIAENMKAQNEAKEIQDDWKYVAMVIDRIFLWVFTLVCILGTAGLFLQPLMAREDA
Chain of Nicotinic acetylcholine receptor alpha3/beta4/alpha5 (P30532 whole entry): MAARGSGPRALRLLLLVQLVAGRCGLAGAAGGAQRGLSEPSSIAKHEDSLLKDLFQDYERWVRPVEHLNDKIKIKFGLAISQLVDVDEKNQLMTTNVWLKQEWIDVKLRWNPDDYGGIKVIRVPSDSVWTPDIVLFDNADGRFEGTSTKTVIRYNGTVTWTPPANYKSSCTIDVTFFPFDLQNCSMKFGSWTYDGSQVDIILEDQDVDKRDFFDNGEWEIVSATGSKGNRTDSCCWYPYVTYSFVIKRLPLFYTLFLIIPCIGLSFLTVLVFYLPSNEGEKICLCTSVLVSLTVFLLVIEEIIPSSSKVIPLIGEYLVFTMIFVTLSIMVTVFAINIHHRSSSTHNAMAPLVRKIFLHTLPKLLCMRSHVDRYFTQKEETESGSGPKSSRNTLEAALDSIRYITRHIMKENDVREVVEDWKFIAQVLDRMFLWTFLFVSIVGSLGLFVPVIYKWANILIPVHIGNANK

T1 sequence (P09483 whole entry): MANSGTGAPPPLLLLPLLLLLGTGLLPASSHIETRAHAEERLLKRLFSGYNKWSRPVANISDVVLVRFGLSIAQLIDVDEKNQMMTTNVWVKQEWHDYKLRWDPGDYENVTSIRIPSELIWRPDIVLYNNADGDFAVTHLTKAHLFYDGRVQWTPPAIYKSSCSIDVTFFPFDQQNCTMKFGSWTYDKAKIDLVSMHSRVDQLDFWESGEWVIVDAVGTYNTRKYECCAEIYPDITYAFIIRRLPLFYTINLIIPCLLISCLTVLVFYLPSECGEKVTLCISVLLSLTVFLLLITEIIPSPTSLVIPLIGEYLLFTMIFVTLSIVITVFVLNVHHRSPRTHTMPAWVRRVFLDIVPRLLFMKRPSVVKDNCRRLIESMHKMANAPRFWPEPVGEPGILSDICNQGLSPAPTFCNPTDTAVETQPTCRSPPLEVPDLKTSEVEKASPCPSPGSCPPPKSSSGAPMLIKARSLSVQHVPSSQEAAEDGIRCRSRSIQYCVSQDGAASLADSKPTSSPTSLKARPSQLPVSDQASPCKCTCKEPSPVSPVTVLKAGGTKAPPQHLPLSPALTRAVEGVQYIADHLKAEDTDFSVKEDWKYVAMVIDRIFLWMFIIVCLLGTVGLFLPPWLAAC
T1 sequence (P12390 whole entry): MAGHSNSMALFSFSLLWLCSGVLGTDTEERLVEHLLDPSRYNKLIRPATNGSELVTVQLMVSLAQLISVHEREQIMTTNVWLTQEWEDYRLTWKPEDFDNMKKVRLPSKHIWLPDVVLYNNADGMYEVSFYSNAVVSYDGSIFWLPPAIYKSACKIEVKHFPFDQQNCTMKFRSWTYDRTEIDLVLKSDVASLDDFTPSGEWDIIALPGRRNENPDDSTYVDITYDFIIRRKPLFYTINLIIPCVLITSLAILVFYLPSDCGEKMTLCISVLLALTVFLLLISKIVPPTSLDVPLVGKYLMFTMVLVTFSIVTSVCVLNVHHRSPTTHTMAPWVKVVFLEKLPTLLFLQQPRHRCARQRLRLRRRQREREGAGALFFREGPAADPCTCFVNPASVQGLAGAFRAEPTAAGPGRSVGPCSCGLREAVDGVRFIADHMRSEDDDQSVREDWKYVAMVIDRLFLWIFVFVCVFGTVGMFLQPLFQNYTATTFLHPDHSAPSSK
Chain of Neuronal acetylcholine receptor; alpha3/beta4 (P04757 whole entry): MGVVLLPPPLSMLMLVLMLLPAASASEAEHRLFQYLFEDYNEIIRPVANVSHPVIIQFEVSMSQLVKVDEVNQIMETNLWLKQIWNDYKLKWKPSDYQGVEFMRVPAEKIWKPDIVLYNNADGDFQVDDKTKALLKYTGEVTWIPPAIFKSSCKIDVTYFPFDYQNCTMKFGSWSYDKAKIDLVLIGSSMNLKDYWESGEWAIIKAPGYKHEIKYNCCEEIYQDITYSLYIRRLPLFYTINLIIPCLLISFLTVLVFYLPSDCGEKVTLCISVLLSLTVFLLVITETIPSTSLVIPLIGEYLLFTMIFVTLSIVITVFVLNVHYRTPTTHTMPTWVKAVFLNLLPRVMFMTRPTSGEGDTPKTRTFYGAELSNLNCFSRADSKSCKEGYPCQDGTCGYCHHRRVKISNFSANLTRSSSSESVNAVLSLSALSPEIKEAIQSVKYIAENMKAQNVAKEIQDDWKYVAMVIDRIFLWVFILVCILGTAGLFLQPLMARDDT
Chain of Neuronal acetylcholine receptor; alpha3/beta4 (P12392 whole entry): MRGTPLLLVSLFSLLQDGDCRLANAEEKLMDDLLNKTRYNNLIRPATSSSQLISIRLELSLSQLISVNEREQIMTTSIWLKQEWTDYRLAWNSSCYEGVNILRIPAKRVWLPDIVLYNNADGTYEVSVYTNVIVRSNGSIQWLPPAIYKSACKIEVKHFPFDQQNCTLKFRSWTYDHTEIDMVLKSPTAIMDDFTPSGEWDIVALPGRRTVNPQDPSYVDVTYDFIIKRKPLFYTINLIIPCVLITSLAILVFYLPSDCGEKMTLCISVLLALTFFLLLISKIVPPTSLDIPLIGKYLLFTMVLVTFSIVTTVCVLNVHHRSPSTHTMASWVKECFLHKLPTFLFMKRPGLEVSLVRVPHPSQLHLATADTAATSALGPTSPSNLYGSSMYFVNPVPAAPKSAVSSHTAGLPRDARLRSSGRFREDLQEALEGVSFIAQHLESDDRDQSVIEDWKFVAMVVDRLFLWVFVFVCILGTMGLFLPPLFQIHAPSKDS

CC(C)(C)C1CCC(CN2CCN(CCCC[C@@H]3CNC(=N)N3CCc3cccnc3)C2=N)CC1 (some centres not stated)
Ratio Ki [1]: 23
pIC50 [2]: 5.53
pKi [3]: 5.65
pKi [4]: 4.28

CC(C)(C)C1CCC(CN2C(=N)N(CCCC[C@H]3CN=C(N)N3CCc3cccc(F)c3)C[C@H]2CC2CCCCC2)CC1 (some centres not stated)
pIC50 [2]: 5.27
pKi [3]: 5.43
pKi [4]: 4.05

CC(C)CCCN1C(N)=NC[C@@H]1CCCCN1C[C@@H](Cc2ccccc2)N(CC2CCC(C(C)(C)C)CC2)C1=N (some centres not stated)
pKi [3]: 5.64
pKi [4]: 4.16

N=C1N(CCCC[C@H]2CN=C(N)N2CCc2ccc(Cl)c(Cl)c2)C[C@@H](Cc2ccc3ccccc3c2)N1CCc1cccc(Br)c1
pKi [3]: 5.72
pKi [4]: 5.52

CC(C)CCCN1C(N)=NC[C@@H]1CCCCN1C[C@@H](CC2CCCCC2)N(CCc2cccc(Br)c2)C1=N
pKi [3]: 5.48
pKi [4]: 4.43

CCCCCCCN1C(N)=NC[C@@H]1CCCCN1C[C@@H](CC2CCCCC2)N(CC2CCC(C(C)(C)C)CC2)C1=N (some centres not stated)
pKi [3]: 5.41
pKi [4]: 4.26

CC(C)(C)C1CCC(CN2CCN(CCCC[C@H]3CN=C(N)N3CCc3cccnc3)C2=N)CC1 (some centres not stated)
pIC50 [2]: 5.55
pKi [3]: 6.36
pKi [4]: 4.56

CCCCCCCN1C(N)=NC[C@@H]1CCCCN1C[C@@H](CC2CCCCC2)N(CCc2cccc(Br)c2)C1=N
pKi [3]: 5.55
pKi [4]: 4.63

CC(C)(C)C1CCC(CN2C(=N)N(CCCC[C@H]3CN=C(N)N3CCc3cccnc3)C[C@@H]2CC2CCCCC2)CC1 (some centres not stated)
pIC50 [2]: 5.47
pKi [3]: 6.21
pKi [4]: 4.11

N=C1NC[C@H](CCCCN2C[C@@H](CC3CCCCC3)N(CCc3cccc(Br)c3)C2=N)N1CCc1cccc(F)c1
Selectivity ratio [5]: 4.8

N=C1NC[C@H](CCCCN2C[C@@H](Cc3ccccc3)N(CCc3cccc(Br)c3)C2=N)N1CCc1cccc(F)c1
Selectivity ratio [5]: 10.1

CC(C)(C)C1CCC(CN2C(=N)N(CCCC[C@H]3CNC(=N)N3CCc3cccnc3)C[C@@H]2CC2CCCCC2)CC1 (some centres not stated)
Ratio Ki [1]: 128

CO[C@H]1CC=C2CCN3CCC4=C(CC(=O)OC4)[C@]23C1
pIC50 [2]: 6.20
pKi [3]: 6.31
pKi [4]: < 5.00

N=C1NC[C@H](CCCCN2C[C@H](Cc3ccc4ccccc4c3)N(CCc3cccc(Br)c3)C2=N)N1CCc1ccc(Cl)c(Cl)c1
Selectivity ratio [5]: 0.8

CCCCCCCN1C(=N)NC[C@@H]1CCCCN1C[C@@H](Cc2ccccc2)N(CC2CCC(C(C)(C)C)CC2)C1=N (some centres not stated)
Selectivity ratio [5]: 19.3

CC(C)(C)C1CCC(CN2C(=N)N(CCCC[C@H]3CN=C(N)N3CCc3cccnc3)C[C@H]2CC2CCCCC2)CC1 (some centres not stated)
pIC50 [2]: 5.55
pKi [3]: 6.47
pKi [4]: 4.22

N=C1N(CCCC[C@H]2CN=C(N)N2CCc2cccc(F)c2)C[C@@H](Cc2ccccc2)N1CCc1cccc(Br)c1
pKi [3]: 5.74
pKi [4]: 4.69

CC(C)CCCN1C(=N)NC[C@@H]1CCCCN1C[C@@H](Cc2ccccc2)N(CCc2cccc(Br)c2)C1=N
Selectivity ratio [5]: 17.5
pKi [3]: 5.59
pKi [4]: 4.32

N=C1N(CCCC[C@H]2CN=C(N)N2CCc2ccc(Cl)c(Cl)c2)C[C@H](Cc2ccc3ccccc3c2)N1CCc1ccc(Cl)c(Cl)c1
pKi [3]: 3.74
pKi [4]: 4.00

CC(C)CCCN1C(=N)NC[C@@H]1CCCCN1C[C@@H](Cc2ccccc2)N(CC2CCC(C(C)(C)C)CC2)C1=N (some centres not stated)
Selectivity ratio [5]: 28.5

N=C1NC[C@H](CCCCN2C[C@@H](Cc3ccc4ccccc4c3)N(CCc3ccc(Cl)c(Cl)c3)C2=N)N1CCc1ccc(Cl)c(Cl)c1
Selectivity ratio [5]: 6.3

CC(C)(C)C1CCC(CN2C(=N)N(CCCC[C@H]3CNC(=N)N3CCc3cccnc3)C[C@H]2Cc2ccccc2)CC1 (some centres not stated)
Activity [6]: 0%
Activity [7]: 38%
Ratio Ki [1]: 478
Activity [8]: Active
inhibition [9]: Dose-dependent effect
Activity [10]: 83%
inhibition [11]: 50%
Activity [12]: inactive
Activity [13]: inactive
pKi [14]: 5.04
pIC50 [2]: 6.29
Selectivity ratio [5]: 20
pKi [3]: 6.93
pKi [4]: 4.25

CC(C)(C)C1CCC(CN2C(=N)N(CCCC[C@@H]3CNC(=N)N3CCc3cccnc3)C[C@H]2Cc2ccccc2)CC1 (some centres not stated)
Ratio Ki [1]: 206
pIC50 [2]: 5.52
pKi [3]: 6.51
pKi [4]: 4.20

CC(C)(C)C1CCC(CN2C(=N)N(CCCC[C@H]3CN=C(N)N3CCc3cccnc3)C[C@@H]2Cc2ccccc2)CC1 (some centres not stated)
pIC50 [2]: 5.83
pKi [3]: 6.49
pKi [4]: 4.62

N=C1N(CCCC[C@H]2CN=C(N)N2CCc2ccc(Cl)c(Cl)c2)C[C@H](Cc2ccc3ccccc3c2)N1CCc1ccc(Br)cc1
pKi [3]: 5.51
pKi [4]: 5.57

CC(C)(C)C1CCC(CN2C(=N)N(CCCC[C@H]3CNC(=N)N3CCc3cccc(F)c3)C[C@H]2CC2CCCCC2)CC1 (some centres not stated)
Ratio Ki [1]: 24
Selectivity ratio [5]: 25.9

CCCCCCCN1C(=N)NC[C@@H]1CCCCN1C[C@@H](CC2CCCCC2)N(CC2CCC(C(C)(C)C)CC2)C1=N (some centres not stated)
Selectivity ratio [5]: 13.2

N=C1N(CCCC[C@H]2CN=C(N)N2CCc2cccc(F)c2)C[C@@H](CC2CCCCC2)N1CCc1cccc(Br)c1
pKi [3]: 5.46
pKi [4]: 4.70

CC(C)(C)C1CCC(CN2C(=N)N(CCCC[C@H]3CNC(=N)N3CCc3cccc(F)c3)C[C@H]2Cc2ccccc2)CC1 (some centres not stated)
Ratio Ki [1]: 39
pIC50 [2]: 4.58
Selectivity ratio [5]: 19
pKi [3]: 5.80
pKi [4]: 4.21

CCCCCCCN1C(=N)NC[C@@H]1CCCCN1C[C@@H](CC2CCCCC2)N(CCc2cccc(Br)c2)C1=N
Selectivity ratio [5]: 7.2

CC(C)CCCN1C(=N)NC[C@@H]1CCCCN1C[C@@H](CC2CCCCC2)N(CC2CCC(C(C)(C)C)CC2)C1=N (some centres not stated)
Selectivity ratio [5]: 21.2

N=C1NC[C@H](CCCCN2C[C@H](Cc3ccc4ccccc4c3)N(CCc3ccc(Br)cc3)C2=N)N1CCc1ccc(Cl)c(Cl)c1
Selectivity ratio [5]: -0.1

CC(C)(C)C1CCC(CN2CCN(CCCC[C@H]3CNC(=N)N3CCc3cccnc3)C2=N)CC1 (some centres not stated)
Ratio Ki [1]: 64

CC(C)(C)C1CCC(CN2C(=N)N(CCCC[C@H]3CNC(=N)N3CCc3cccnc3)C[C@@H]2Cc2ccccc2)CC1 (some centres not stated)
Ratio Ki [1]: 74

N=C1NC[C@H](CCCCN2C[C@@H](Cc3ccc4ccccc4c3)N(CCc3cccc(Br)c3)C2=N)N1CCc1ccc(Cl)c(Cl)c1
Selectivity ratio [5]: 0.6

CC(C)CCCN1C(N)=NC[C@@H]1CCCCN1C[C@@H](CC2CCCCC2)N(CC2CCC(C(C)(C)C)CC2)C1=N (some centres not stated)
pKi [3]: 5.46
pKi [4]: 4.11

N=C1NC[C@H](CCCCN2C[C@@H](Cc3ccc4ccccc4c3)N(CCc3ccc(Br)cc3)C2=N)N1CCc1ccc(Cl)c(Cl)c1
Selectivity ratio [5]: 0.6

N=C1N(CCCC[C@H]2CN=C(N)N2CCc2ccc(Cl)c(Cl)c2)C[C@@H](Cc2ccc3ccccc3c2)N1CCc1ccc(Cl)c(Cl)c1
pKi [3]: 4.32
pKi [4]: 3.46

CCCCCCCN1C(N)=NC[C@@H]1CCCCN1C[C@@H](Cc2ccccc2)N(CC2CCC(C(C)(C)C)CC2)C1=N (some centres not stated)
pKi [3]: 5.57
pKi [4]: 4.26

CC(C)CCCN1C(=N)NC[C@@H]1CCCCN1C[C@@H](CC2CCCCC2)N(CCc2cccc(Br)c2)C1=N
Selectivity ratio [5]: 10.2

N=C1N(CCCC[C@H]2CN=C(N)N2CCc2ccc(Cl)c(Cl)c2)C[C@H](Cc2ccc3ccccc3c2)N1CCc1cccc(Br)c1
pKi [3]: 4.36
pKi [4]: 4.12

N=C1N(CCCC[C@H]2CN=C(N)N2CCc2ccc(Cl)c(Cl)c2)C[C@@H](Cc2ccc3ccccc3c2)N1CCc1ccc(Br)cc1
pKi [3]: 5.60
pKi [4]: 5.40

CC(C)(C)C1CCC(CN2C(=N)N(CCCC[C@@H]3CNC(=N)N3CCc3cccnc3)C[C@H]2CC2CCCCC2)CC1 (some centres not stated)
Ratio Ki [1]: 130
pIC50 [2]: 5.77
pKi [3]: 6.59
pKi [4]: 4.48

CCCCCCCN1C(=N)NC[C@@H]1CCCCN1C[C@@H](Cc2ccccc2)N(CCc2cccc(Br)c2)C1=N
Selectivity ratio [5]: 4.8
pKi [3]: 5.60
pKi [4]: 4.84

CC(C)(C)C1CCC(CN2C(=N)N(CCCC[C@H]3CNC(=N)N3CCc3cccnc3)C[C@H]2CC2CCCCC2)CC1 (some centres not stated)
Ratio Ki [1]: 176
